Screening results as filed in PubChem BioAssay.
RGS4 block = inhibitors of human RGS4. P49798. HEK293 M3R/RGS4 inducible, Fluo-4 calcium flux; active compounds read high; triggered by carbachol at its EC20. B-score at 10 µM. hit rate 0.45% among 310,000;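 active = B-score, a plate-corrected calcium signal, over three deviations above library mean, with baseline fluorescence within five deviations of library mean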;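 also: RGS4 expression induced by doxycycline in cells with stable M3 receptor; B-score is computed from the integrated fluorescence ratio over baseline after carbachol; higher B-score means a larger calcium signal and so more RGS4 inhibition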
Target sequence (P49798 whole entry, looked up): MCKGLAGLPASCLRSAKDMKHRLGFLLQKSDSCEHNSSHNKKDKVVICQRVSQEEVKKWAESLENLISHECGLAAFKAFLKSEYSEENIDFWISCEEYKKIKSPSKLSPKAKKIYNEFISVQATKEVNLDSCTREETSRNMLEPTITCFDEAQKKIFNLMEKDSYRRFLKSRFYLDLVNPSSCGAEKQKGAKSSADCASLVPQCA
MrgX1 antag = human MrgX1 receptor antagonism, primary screen; hit rate 1.3% among 310,000; B-score at 10 µM; AID 588676; MRGX1-HEK293 calcium flux, Fluo-4, BAM8-22 antagonism; active compounds read low; Q96LB2;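 active = calcium-response B-score plate-corrected more than 3 library SD below zero, starting fluorescence within 5 deviations, no agonist response on first addition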;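 also: peak minus trough fluorescence over baseline after final BAM8-22 challenge near maximal dose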
Target sequence (Q96LB2 whole entry, looked up): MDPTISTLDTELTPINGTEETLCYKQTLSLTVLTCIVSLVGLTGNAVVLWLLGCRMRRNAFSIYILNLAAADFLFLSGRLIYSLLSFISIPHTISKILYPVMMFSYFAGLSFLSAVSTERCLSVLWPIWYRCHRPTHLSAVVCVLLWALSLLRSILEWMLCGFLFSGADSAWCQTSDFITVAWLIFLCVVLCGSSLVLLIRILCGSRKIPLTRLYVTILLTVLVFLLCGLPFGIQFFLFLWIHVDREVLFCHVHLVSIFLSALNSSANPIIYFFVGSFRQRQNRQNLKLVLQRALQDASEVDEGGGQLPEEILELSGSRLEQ
MrgX1 PAM = human MrgX1 positive allosteric modulation, primary screen. hit rate 0.63% among 310,000. Q96LB2. B-score at 10 µM. MrgX1-HEK293, Fluo-4 calcium flux, FDSS; active compounds read high;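 active = plate-corrected calcium response at least 3 library SD above typical, normal starting fluorescence, not activating the receptor alone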;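 also: compound read alongside a low EC10 to EC30 dose of BAM8-22 agonist; peak minus trough fluorescence over baseline measured at the second addition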
RGS4 act = potentiators or activators of RGS4. B-score at 10 µM. HEK293 M3R/inducible RGS4, carbachol calcium flux Fluo4; active compounds read low. hit rate 0.92% among 310,000. AID 463111;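 active = B-score of the integrated calcium signal more than 4 SD below the library mean, with starting fluorescence not abnormally high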;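 also: negative B-score means reduced calcium response which marks RGS4 activation or potentiation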
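System: HEK293 FlpIn-TREx cells, stable M3R, doxycycline-inducible RGS4. Timing: overnight RGS4 induction, 30 min dye load 37 °C, 20 min compound RT. Also added: carbachol, ECmax concentration. Measured by: Fluo4 fluorescence kinetic imaging of calcium. Evaluation: integrated calcium ratio converted to B score.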
MrgX1 agonist = human MrgX1 receptor agonism, primary screen; MrgX1-HEK293 cells, Fluo-4 calcium fluorescence, agonist mode; active compounds read high; hit rate 0.44% among 310,000; B-score at 10 µM; AID 588627; Q96LB2;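 active = calcium response B-score plate-corrected fluorescence ratio at least 3 library SD, with starting fluorescence B-score inside 5 SD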
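times = overnight plating, then 30 min 37 °C plus 30 min room-temperature dye loading | assay system = stable human MrgX1 HEK293 cell line | input = fifteen thousand cells per well | signal = kinetic calcium dye fluorescence, Fluo-4 NW | dosing = compound delivered in addition one of three | read-out = B-scored fluorescence response ratio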
Numbers without * were called inactive; i = inactive; . = not tested or not shown. Only some compounds are listed: those with a hit (about 3.5% of all), similar ones and a draw of the others.

SMILES | RGS4 block | MrgX1 antag | MrgX1 PAM | RGS4 act | MrgX1 agonist
O=c1cc(N2CCCCC2)c(-c2ccccc2)nn1Cc1c(Cl)cccc1Cl | i | i | i | -7.1* | i
O=C(NNC(=O)c1cc(-c2cccc(Br)c2)nc2ccccc12)c1csc(N2CCOCC2)n1 | i | i | i | -7.6* | i
O=C(CCS(=O)(=O)Cc1ccccc1F)NCc1ccccc1Cl | i | i | i | i | i
CCCCCCCCCC[n+]1cccc2c3ccccc3ccc21 | i | . | . | -10* | .
Cc1ccc(-n2c(CSc3nc(C)cc(C)n3)nnc2SCC(=O)NCc2ccco2)cc1 | i | -6.6* | i | i | i
Cn1c(CNC(=O)CNC(=O)Cc2ccc(F)cc2)cc(=O)n(C)c1=O | i | i | i | i | i
COc1ccc(/C=N/Nc2snc(SC)c2C#N)cc1OC | i | i | i | i | i
COc1ccc(OC)c(-c2cc(C(=O)N3CCN(c4ncccn4)CC3)c3ccccc3n2)c1 | i | i | i | -7.1* | i
CC(=O)Nc1ccc(S(=O)(=O)NNC(=O)c2sc(=S)n(C)c2C)cc1 | i | -4.6* | i | i | i
C/C(=C/C#N)Nc1ccc(C)cc1 | i | i | 12* | i | i
Cc1cc2nc(-c3ccc(SCc4ccc(C#N)cc4)nc3)[nH]c2cc1C | i | -6.1* | i | i | i
COc1cc(SSc2cc(OC)cc([N+](=O)[O-])c2N)c(N)c([N+](=O)[O-])c1 | i | i | i | i | i
O=C(CN1CCCCC1)N1N=C(c2cccs2)CC1c1cccs1 (centres undefined) | i | i | i | -8* | i
C=CCSC1=C(C#N)C2(CCCCC2)C(C#N)C(=O)N1 (centres undefined) | i | -7.7* | i | i | i
CCc1nc2ccccc2c(=O)n1NC(=O)c1c(O)c2ccccc2n(CC)c1=O | i | i | 12* | i | i
COc1nccc(Nc2ccccc2)c1C#N | . | i | i | . | i
CN(C(=S)Nc1ccc(SC(F)F)cc1)C(c1ccccc1)c1ccccc1 | i | i | i | -7.4* | i
CCOC(=O)c1ccc(Nc2nc(-c3cccnc3)nc3ccccc23)cc1 | i | i | i | -7.1* | i
CCN(CC)CCOC(=O)C1c2ccccc2Oc2ccccc21 | i | i | i | -11* | i
CN(C)CCN(C(=O)c1ccc(S(=O)(=O)N(C)C)cc1)c1nc2cc3c(cc2s1)OCCO3 | i | i | i | i | i
Cc1ccc(C(=O)/C=C/c2cc(Br)cc(Br)c2O)o1 | i | -5.3* | i | i | i
Cc1ccc(C(=O)NN(CCC(=O)NC(C)(C)C)C2=NS(=O)(=O)c3ccccc32)cc1 | i | i | i | i | i
O=C(NCc1ccccc1F)c1ccc(S(=O)(=O)Nc2cccc(C(F)(F)F)c2)cc1 | i | i | i | i | i
CC(=O)N(C)c1ccc(NC(=O)Nc2ccc(C)c(C)c2)cc1 | i | i | i | -7.4* | i
Cc1ccc(C(=O)NC(=S)NNC(=O)COc2ccccc2C)cc1 | i | i | i | -8.7* | i
SMILES | RGS4 block | MrgX1 antag | MrgX1 PAM | RGS4 act | MrgX1 agonist
COC(CNC(=O)CCc1c(C)nc2c(c(C)nn2-c2ccc(C)cc2)c1C)OC | i | i | i | i | i
O=c1[nH]c(S)c(/C=C2\C=Nc3ccccc32)s1 | i | -5.4* | i | i | i
CC(OC(=O)c1ccc2c(=O)n3c(nc2c1)CCC3)C(=O)NC1CCCCC1C (centres undefined) | i | i | i | i | i
CCOC(=O)N1CCN(C(=O)COC(=O)CNC(=O)c2ccc(C)cc2)CC1 | i | i | i | i | i
Cc1ccc(CN2C(=O)N/C(=C\c3ccc(N4CCOCC4)cc3)C2=O)cc1 | i | i | i | i | i
COc1ccc2oc3ccccc3c(=O)c2c1 | i | i | i | i | i
Cc1ccc(NC(=O)Nc2cccc([N+](=O)[O-])c2)cc1F | i | -6.1* | i | i | i
O=C(/C=C/c1ccc([N+](=O)[O-])s1)N1CCCC1 | i | -4.6* | i | i | i
O=C(Nc1ccc(O)cc1)c1ccc(C(=O)c2ccccc2)o1 | i | i | i | i | i
CCc1ccc(N(CC(=O)N2CCOCC2)S(C)(=O)=O)cc1 | i | i | i | i | i
CCOc1cc(N2CCOCC2)c(OCC)cc1NC(=O)COC(=O)COc1ccc(C#N)cc1 | i | -6.3* | i | i | i
O=[N+]([O-])c1ccc(N=Cc2ccc(Br)c([N+](=O)[O-])c2)cc1 | i | i | i | i | 34*
Cc1cc(C(=O)N2CCN(C(c3ccccc3)c3ccccc3)CC2)no1 | i | i | i | i | i
O=c1c2ccc([N+](=O)[O-])cc2ncn1CCOc1cccc(Br)c1 | i | i | i | i | i
COc1cccc([C@@H]2CC=C(C(=O)O)[C@H](c3cccc(Cl)c3)N2S(=O)(=O)c2ccc(C)cc2)c1 | . | i | i | . | i
CCc1cccc2c(C(=O)CN3C(=O)NC4(CCc5ccccc54)C3=O)c[nH]c12 (centres undefined) | i | i | i | i | i
O=C1N/C(=N\N=C\c2cccs2)SC1Cc1ccc(Cl)cc1 (centres undefined) | i | i | i | i | i
O=C(COc1cc2oc(=O)cc(-c3ccccc3)c2cc1Cl)NC(Cc1c[nH]c2ccc(O)cc12)C(=O)O (centres undefined) | i | i | i | i | i
Cc1ccc(C(=O)CCC(=O)OCC(=O)N(C)c2c(N)n(Cc3ccccc3)c(=O)[nH]c2=O)cc1 | i | i | i | i | i
CCOc1ccc(-c2cc(N3C(=O)Nc4ccccc4N3O)n[nH]2)cc1 | i | -6.7* | i | i | i
CCCCn1c(N)c(N(CC(C)C)C(=O)c2ccc(OCC3CCCO3)cc2)c(=O)[nH]c1=O (centres undefined) | i | -6.2* | i | i | i
COc1cc2c(cc1C1NC(=S)NC(C)=C1C(N)=O)CCCC2 (centres undefined) | i | i | i | i | i
C=CCn1c(SCC(=O)NCC2CCCO2)nc2scc(-c3ccccc3)c2c1=O (centres undefined) | i | -5.2* | i | i | i
COc1ccc(-n2nc3c(N4CCC(C(=O)N5CCC(C)CC5)CC4)nnc(C)c3c2C)cc1 | i | i | i | -7* | i
CCC(C)(C(=O)NC1CCCC1)N(C(=O)c1cnccn1)c1c(C)n(C)n(-c2ccccc2)c1=O (centres undefined) | i | i | i | i | i
